Measurements from ChEMBL document CHEMBL1123312, “In the search for new anticancer drugs. 17. Linear and cyclic polyether analogues of N,N:N',N':N'',N''-tri-1,2-ethanediylphosphoric triamide and N,N:N',N':N'',N''-tri-1,2-ethanediylphosphorothioic triamide” (J Med Chem, 1986).
Values joined by “and” are separate entries in the source; they are usually repeats but may differ in a detail not shown here. Equal entries are not always repeated.

Tests used:
[1] = partition coefficient with the use of 1-octanol / water solvent system; format: physicochemical
In short: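 4 mL of 10 mM aqueous compound was stirred vigorously with 2 mL 1-octanol for 5 min at 25 °C. The aqueous layer was analysed by ³¹P NMR, and signal intensity (peak height × width at half-height) gave concentrations in each phase. P = [octanol]/[water].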

[2] = system: Mus musculus; experiment: Percentage increase in life span when the compound was administered intraperitoneally at dose of 20 mg/Kg in P388 leukemia in CDF1 mice was determined; format: functional; conditions: P388, ip
In short: (§1)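 CD2F1 male mice, 19–22 g, in groups of six, inoculated ip with 10⁶ P388 cells on day 0. Dosed ip once daily for 9 days from day 1, in saline, or for linear polyethers in aqueous 2% Tween 80. Deaths and survivors were recorded to 30 days, some to 60. T/C is mean survival, treated vs tumour-bearing control. %ILS = [(T−C)/C]×100. Average day-5 weight change was taken as toxicity.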

[3] = system: Mus musculus; experiment: Percentage increase in life span when the compound was administered intraperitoneally at dose of 60 mg/Kg in P388 leukemia in CDF1 mice was determined; format: functional; conditions: P388, ip; in short: as §1
[4] = system: Mus musculus; experiment: Anticancer activity against P388 leukemia in CD2F1 male mice by 60 mg/kg/day.; format: functional; in short: as §1
[5] = system: Mus musculus; experiment: Anticancer activity against P388 leukemia in CD2F1 male mice expressed as Average % weight change on day 5 as a measure of toxicity was reported at a dose of 60 mg/kg/day.; format: functional; in short: as §1
[6] = system: Mus musculus; experiment: Compound was evaluated for the anticancer activity against P388 leukemia in CD2F1 male mice at a dose of 60 mg/kg/after 30 days; 0/6; format: functional; in short: as §1
[7] = system: Mus musculus; experiment: Compound was evaluated for the anticancer activity against P388 leukemia in CD2F1 male mice at a dose of 20 mg/kg/after 30 days; 0/6; format: functional
[8] = system: Mus musculus; experiment: Anticancer activity against P388 leukemia in CD2F1 male mice expressed as Average % weight change on day 5 as a measure of toxicity was reported at a dose of 20 mg/kg/day.; format: functional; in short: as §1
[9] = system: Mus musculus; experiment: Percentage increase in life span when the compound was administered intraperitoneally at dose of 10 mg/Kg in P388 leukemia in CDF1 mice was determined; format: functional; conditions: P388, ip; in short: as §1
[10] = system: Mus musculus; experiment: Percentage increase in life span when the compound was administered intraperitoneally at dose of 125 mg/Kg in P388 leukemia in CDF1 mice was determined; format: functional; conditions: P388, ip; in short: as §1
[11] = system: Mus musculus; experiment: Percentage increase in life span when the compound was administered intraperitoneally at dose of 30 mg/Kg in P388 leukemia in CDF1 mice was determined; format: functional; conditions: P388, ip; in short: as §1
[12] = system: Mus musculus; experiment: Percentage increase in life span when the compound was administered intraperitoneally at dose of 40 mg/Kg in P388 leukemia in CDF1 mice was determined; format: functional; conditions: P388, ip; in short: as §1
[13] = system: Mus musculus; experiment: Percentage increase in life span when the compound was administered intraperitoneally at dose of 5 mg/Kg in P388 leukemia in CDF1 mice was determined; format: functional; conditions: P388, ip; in short: as §1
[14] = system: Mus musculus; experiment: Percentage increase in life span when the compound was administered intraperitoneally at dose of 90 mg/Kg in P388 leukemia in CDF1 mice was determined; format: functional; conditions: P388, ip; in short: as §1
[15] = system: Mus musculus; experiment: Compound was evaluated for the anticancer activity against P388 leukemia in CD2F1 male mice at a dose of 10 mg/kg/day.; format: functional; in short: as §1
[16] = system: Mus musculus; experiment: Anticancer activity against P388 leukemia in CD2F1 male mice by 20 mg/kg/day.; format: functional; in short: as §1
[17] = system: Mus musculus; experiment: Compound was evaluated for the anticancer activity against P388 leukemia in CD2F1 male mice at a dose of 30 mg/kg/day.; format: functional; in short: as §1
[18] = system: Mus musculus; experiment: Compound was evaluated for the anticancer activity against P388 leukemia in CD2F1 male mice at a dose of 40 mg/kg/day.; format: functional; conditions: at 40 mg/kg/day
[19] = system: Mus musculus; experiment: Compound was evaluated for the anticancer activity against P388 leukemia in CD2F1 male mice at a dose of 90 mg/kg/day.; format: functional; in short: as §1
[20] = system: Mus musculus; experiment: Compound was evaluated for the anticancer activity against P388 leukemia in CD2F1 male mice at a dose of 90 mg/kg/after 60 days; 5/6; format: functional; in short: as §1
[21] = system: Mus musculus; experiment: Compound was evaluated for the anticancer activity against P388 leukemia in CD2F1 male mice at a dose of 30 mg/kg/after 30 days; 0/6; format: functional; in short: as §1
[22] = system: Mus musculus; experiment: Compound was evaluated for the anticancer activity against P388 leukemia in CD2F1 male mice at a dose of 40 mg/kg/after 30 days; 0/6; format: functional
[23] = system: Mus musculus; experiment: Compound was evaluated for the anticancer activity against P388 leukemia in CD2F1 male mice at a dose of 60 mg/kg/after 30 days; 3/6; format: functional; in short: as §1
[24] = system: Mus musculus; experiment: Compound was evaluated for the anticancer activity against P388 leukemia in CD2F1 male mice at a dose of 60 mg/kg/after 60 days; 1/6; format: functional; in short: as §1
[25] = system: Mus musculus; experiment: Compound was evaluated for the anticancer activity against P388 leukemia in CD2F1 male mice at a dose of 90 mg/kg/after 30 days; 6/6; format: functional; in short: as §1
[26] = system: Mus musculus; experiment: Anticancer activity against P388 leukemia in CD2F1 male mice expressed as Average % weight change on day 5 as a measure of toxicity was reported at a dose of 30 mg/kg/day.; format: functional; in short: as §1
[27] = system: Mus musculus; experiment: Anticancer activity against P388 leukemia in CD2F1 male mice expressed as Average % weight change on day 5 as a measure of toxicity was reported at a dose of 40 mg/kg/day.; format: functional; in short: as §1
[28] = system: Mus musculus; experiment: Anticancer activity against P388 leukemia in CD2F1 male mice expressed as Average % weight change on day 5 as a measure of toxicity was reported at a dose of 90 mg/kg/day.; format: functional; in short: as §1
[29] = system: Mus musculus; experiment: Compound was evaluated for the anticancer activity against P388 leukemia in CD2F1 male mice at a dose of 10 mg/kg/after 30 days; 0/6; format: functional; in short: as §1
[30] = system: Mus musculus; experiment: Compound was evaluated for the anticancer activity against P388 leukemia in CD2F1 male mice at a dose of 125 mg/kg/after 30 days; 0/6; format: functional; in short: as §1
[31] = system: Mus musculus; experiment: Anticancer activity against P388 leukemia in CD2F1 male mice expressed as Average % weight change on day 5 as a measure of toxicity was reported at a dose of 10 mg/kg/day.; format: functional; in short: as §1
[32] = system: Mus musculus; experiment: Anticancer activity against P388 leukemia in CD2F1 male mice expressed as Average % weight change on day 5 as a measure of toxicity was reported at a dose of 125 mg/kg/day.; format: functional; in short: as §1
[33] = system: Mus musculus; experiment: Anticancer activity against P388 leukemia in CD2F1 male mice expressed as Average % weight change on day 5 as a measure of toxicity was reported at a dose of 5 mg/kg/day.; format: functional; in short: as §1
[34] = system: Mus musculus; experiment: Compound was evaluated for the anticancer activity against P388 leukemia in CD2F1 male mice at a dose of 6 mg/kg/after 30 days; 0/6
[35] = system: Mus musculus; experiment: Percentage increase in life span when the compound was administered intraperitoneally at dose of 200 mg/Kg in P388 leukemia in CDF1 mice was determined; format: functional; conditions: P388, ip
In short: (§2)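 Positive-control arm of the NCI P388 protocol in CD2F1 male mice, groups of six, inoculated ip with 10⁶ cells on day 0. A single 200 mg/kg per day dose was given on day 1. Survival was followed to 30 days, with T/C and %ILS from mean survival times and day-5 average weight change as toxicity.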

[36] = system: Mus musculus; experiment: Compound was evaluated for the anticancer activity against P388 leukemia in CD2F1 male mice at a dose of 200 mg/kg/day.; format: functional; in short: as §2
[37] = system: Mus musculus; experiment: Anticancer activity against P388 leukemia in CD2F1 male mice. Number of survivors vs number of treated animals after 30 days were reported at a dose of 200 mg/kg/day; 0/6; format: functional; in short: as §2
[38] = system: Mus musculus; experiment: Anticancer activity against P388 leukemia in CD2F1 male mice expressed as Average % weight change on day 5 as a measure of toxicity was reported at a dose of 200 mg/kg/day.; format: functional; in short: as §2
[39] = system: Mus musculus; experiment: Percentage increase in life span when the compound was administered intraperitoneally at dose of 6 mg/Kg in P388 leukemia in CDF1 mice was determined; format: functional; conditions: P388, ip; in short: as §1
[40] = system: Mus musculus; experiment: Compound was evaluated for the anticancer activity against P388 leukemia in CD2F1 male mice at a dose of 6 mg/kg/day.; format: functional; conditions: at 6 mg/kg/day
[41] = system: Mus musculus; experiment: Compound was evaluated for the anticancer activity against P388 leukemia in CD2F1 male mice at a dose of 60 mg/kg/after 60 days; 0/6; format: functional; in short: as §1
[42] = system: Mus musculus; experiment: Anticancer activity against P388 leukemia in CD2F1 male mice expressed as Average % weight change on day 5 as a measure of toxicity was reported at a dose of 6 mg/kg/day.; format: functional; in short: as §1
[43] = system: Mus musculus; experiment: Compound was evaluated for the anticancer activity against P388 leukemia in CD2F1 male mice at a dose of 5 mg/kg/after 30 days; 1/6; format: functional

Structure (SMILES): S=P(N1CCOCCOCCOCCOCC1)(N1CC1)N1CC1
- Partition coefficient [1]: 2.6
- ILS at 20 mg/kg [2]: 24%
- ILS at 60 mg/kg [3]: 80%
- T/C [4]: 180% and 80%
- Weight change [5]: -6.4%
- Survivors [6]: 0
- Survivors [7]: 0
- Weight change [8]: 7.9%

Structure (SMILES): C1COCCOCCOCCOCCN1
- ILS at 20 mg/kg [2]: 2%
- ILS at 60 mg/kg [3]: 0%
- Weight change [5]: 7.9%
- Survivors [6]: 0
- Survivors [7]: 0
- Weight change [8]: 8.3%

Structure (SMILES): O=P(N1CCOCCOCCOCCOCC1)(N1CC1)N1CC1
- Partition coefficient [1]: 1.32
- ILS at 10 mg/kg [9]: 66%
- ILS at 125 mg/kg [10]: -13%
- ILS at 20 mg/kg [2]: 99%
- ILS at 30 mg/kg [11]: 122%
- ILS at 40 mg/kg [12]: 137%
- ILS at 5 mg/kg [13]: 41%
- ILS at 60 mg/kg [3]: 229%
- ILS at 90 mg/kg [14]: 287%
- T/C [15]: 166% and 66%
- T/C [16]: 199% and 99%
- T/C [17]: 222% and 122%
- T/C [18]: 237% and 137%
- T/C [4]: 329% and 229%
- T/C [19]: 387% and 287%
- Survivors [20]: 5
- Survivors [21]: 0
- Survivors [22]: 0
- Survivors [23]: 3
- Survivors [24]: 1
- Survivors [25]: 6
- Weight change [26]: 0%
- Weight change [27]: -6.8%
- Weight change [5]: -4.4%
- Weight change [28]: -1.8%
- Survivors [29]: 0
- Survivors [30]: 0
- Survivors [7]: 0
- Weight change [31]: 6.2%
- Weight change [32]: -9%
- Weight change [8]: -2%
- Weight change [33]: 3.3%
- Survivors [34]: 0

Structure (SMILES): O=c1[nH]cc(F)c(=O)[nH]1 [FLUOROURACIL]
- ILS at 200 mg/kg [35]: 79%
- T/C [36]: 179% and 79%
- Survivors [37]: 0
- Weight change [38]: -4%

Structure (SMILES): O=P(N1CC1)(N1CC1)N1CC1 [TEPA]
- ILS at 6 mg/kg [39]: 136%
- T/C [40]: 236% and 136%
- Survivors [41]: 0
- Weight change [42]: -4%
- Survivors [43]: 1

Structure (SMILES): S=P(N1CC1)(N1CC1)N1CC1 [THIOTEPA]
- Partition coefficient [1]: 2.54
- ILS at 6 mg/kg [39]: 141%
- T/C [40]: 241% and 141%
- Survivors [34]: 0
